In ChEMBL document CHEMBL1687738, “Effect of Candida glabrata FKS1 and FKS2 mutations on echinocandin sensitivity and kinetics of 1,3-beta-D-glucan synthase: implication for the existing susceptibility breakpoint” (Antimicrob Agents Chemother, 2009):
pIC50: −log10 of the molar value. ≈ marks a conversion by molar mass, not a printed value. Starred links: 1 amine or outer side, 2 acyl side, 3 side chain; linkers in the order of their positions; H or OH if unused. Positions of bridges follow the written chain, without caps; N, C: chain ends. Non-standard residues stand in square brackets, D forms with d. Residues, ends and D or L forms follow the SMILES beside them. *: point of attachment. pTerphenylCO(4''-OnC5H11) = CCCCCOc1ccc(-c2ccc(-c3ccc(C(=O)*)cc3)cc2)cc1; Orn(4R-OH,5R-OH) = O=C([C@H](C[C@@H](O)[C@@H](O)N[*:3])N[*:1])[*:2]; hTyr(3S-OH,4S-OH) = N[C@H](C(=O)O)[C@H](O)[C@@H](O)c1ccc(O)cc1; Pro(3S-OH,4S-Me) = C[C@H]1CN[C@H](C(=O)O)[C@H]1O; Hyp = O=C(O)[C@@H]1C[C@@H](O)CN1

Assays:
1,3-beta-glucan synthase [1] = molecular target: 1,3-beta-glucan synthase (Candida glabrata, UniProt F5BCZ9, F659V); assay: Inhibition of Candida glabrata isolate 234 1,3-beta-D-glucan synthase wild type Fks1p/Fks2p F659V mutant; design: species or system Nakaseomyces glabratus
Summary of the method: (§1)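 Cells grown in YPD broth at 35°C with vigorous shaking to early stationary phase. Membrane protein extracted and glucan synthase partially purified by product entrapment. Filtration polymerization assay measured [3H]glucose incorporation into product, started by adding enzyme. Echinocandin serial dilutions spanned 0.01–10,000 ng/ml, with 1% DMSO controls for anidulafungin. IC50 from variable-slope sigmoidal fit.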

Nakaseomyces glabratus [2] = assay: Antifungal activity against Candida glabrata isolate 3169 expressing Fks1p D632E mutant and wild type Fks2p by CLSI method; format: functional
Summary of the method: (§2)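 Broth microdilution MIC per CLSI M27-A3 in RPMI 1640 medium without serum. Caspofungin and micafungin stocks in sterile water; anidulafungin stock in 100% DMSO; stocks kept at −86°C.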

1,3-beta-glucan synthase [3] = molecular target: 1,3-beta-glucan synthase (Candida glabrata, UniProt F5BCZ9, F659S); assay: Inhibition of Candida glabrata isolate 41026 1,3-beta-D-glucan synthase wild type Fks1p/Fks2p F659S mutant; design: species or system Nakaseomyces glabratus; summary of the method: as §1
Nakaseomyces glabratus [4] = assay: Antifungal activity against Candida glabrata isolate 41400 expressing wild type Fks1p and Fks2p D666G mutant by CLSI method in presence of 50% human serum; format: functional
Summary of the method: (§3)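 Broth microdilution MIC per CLSI M27-A3 in RPMI 1640 supplemented with 50% serum. Caspofungin and micafungin stocks in sterile water; anidulafungin stock in 100% DMSO; stocks kept at −86°C.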

Nakaseomyces glabratus [5] = assay: Antifungal activity against Candida glabrata isolate 3169 expressing Fks1p D632E mutant and wild type Fks2p by CLSI method in presence of 50% human serum; format: functional; summary of the method: as §3
[6] = molecular target: 1,3-beta-glucan synthase component FKS1 (Candida glabrata, UniProt E2GKZ4, D632G); assay: Inhibition of Candida glabrata isolate 21900 1,3-beta-D-glucan synthase Fks1p D632G mutant/wild type Fks2p; design: species or system Nakaseomyces glabratus; summary of the method: as §1
Nakaseomyces glabratus [7] = assay: Antifungal activity against Candida glabrata isolate 31498 expressing wild type Fks1p and Fks2p F659 deletion mutant by CLSI method; format: functional; summary of the method: as §2
Nakaseomyces glabratus [8] = assay: Antifungal activity against Candida glabrata isolate 51916 expressing wild type Fks1p and Fks2p P667T mutant by CLSI method; format: functional; summary of the method: as §2
[9] = molecular target: 1,3-beta-glucan synthase component FKS1 (Candida glabrata, UniProt E2GKZ4, F625S); assay: Inhibition of Candida glabrata isolate 42997 1,3-beta-D-glucan synthase Fks1p F625S mutant/wild type Fks2p; design: species or system Nakaseomyces glabratus; summary of the method: as §1
1,3-beta-glucan synthase [10] = molecular target: 1,3-beta-glucan synthase (Candida glabrata, UniProt F5BCZ9, D666E); assay: Inhibition of Candida glabrata isolate 42031 1,3-beta-D-glucan synthase wild type Fks1p/Fks2p D666E mutant; design: species or system Nakaseomyces glabratus; summary of the method: as §1
Nakaseomyces glabratus [11] = assay: Antifungal activity against Candida glabrata isolate 42971 expressing Fks1p D632Y mutant and Fks2p R1377STOP mutant by CLSI method in presence of 50% human serum; format: functional; summary of the method: as §3
Nakaseomyces glabratus [12] = assay: Antifungal activity against Candida glabrata isolate 51916 expressing wild type Fks1p and Fks2p P667T mutant by CLSI method in presence of 50% human serum; format: functional; summary of the method: as §3
Nakaseomyces glabratus [13] = assay: Antifungal activity against Candida glabrata ATCC 90030 expressing wild type Fks1p and Fks2p by CLSI method; format: functional
Summary of the method: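 Broth microdilution MIC per CLSI M27-A3 in RPMI 1640 medium, also run in RPMI 1640 with 50% serum. Wild-type control strain. Caspofungin and micafungin dissolved in sterile distilled water and anidulafungin in 100% DMSO; stock solutions stored at −86°C. Geometric means used to compare MICs.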

1,3-beta-glucan synthase [14] = molecular target: 1,3-beta-glucan synthase (Candida glabrata, UniProt F5BCZ9, P667T); assay: Inhibition of Candida glabrata isolate 51916 1,3-beta-D-glucan synthase wild type Fks1p/Fks2p P667T mutant; design: species or system Nakaseomyces glabratus; summary of the method: as §1
Nakaseomyces glabratus [15] = assay: Antifungal activity against Candida glabrata ATCC 90030 expressing wild type Fks1p and Fks2p by CLSI method in presence of 50% human serum; format: functional; summary of the method: as §3
[16] = Inhibition of Candida glabrata isolate 31498 1,3-beta-D-glucan synthase wild type Fks1p/Fks2p F659 deletion mutant; design: species or system Nakaseomyces glabratus; summary of the method: as §1
[17] = Inhibition of Candida glabrata isolate 218 wild type 1,3-beta-D-glucan synthase; design: species or system Nakaseomyces glabratus; summary of the method: as §1
[18] = Inhibition of Candida glabrata ATCC 90030 wild type 1,3-beta-D-glucan synthase; design: species or system Nakaseomyces glabratus; summary of the method: as §1
Nakaseomyces glabratus [19] = assay: Antifungal activity against Candida glabrata isolate 41400 expressing wild type Fks1p and Fks2p D666G mutant by CLSI method; format: functional; summary of the method: as §2
Nakaseomyces glabratus [20] = assay: Antifungal activity against Candida glabrata isolate 5416 expressing wild type Fks1p and Fks2p W1375L mutant by CLSI method; format: functional; summary of the method: as §2
[21] = Inhibition of Candida glabrata isolate 42971 1,3-beta-D-glucan synthase Fks1p D632Y mutant/Fks2p R1377STOP mutant; design: species or system Nakaseomyces glabratus; summary of the method: as §1
[22] = molecular target: 1,3-beta-glucan synthase component FKS1 (Candida glabrata, UniProt E2GKZ4, D632E); assay: Inhibition of Candida glabrata isolate 3169 1,3-beta-D-glucan synthase Fks1p D632E mutant/wild type Fks2p; design: species or system Nakaseomyces glabratus; summary of the method: as §1
Nakaseomyces glabratus [23] = assay: Antifungal activity against Candida glabrata isolate 234 expressing wild type Fks1p and Fks2p F659V mutant by CLSI method; format: functional; summary of the method: as §2
Nakaseomyces glabratus [24] = assay: Antifungal activity against Candida glabrata isolate 3830 expressing wild type Fks1p and Fks2p S663P mutant by CLSI method; format: functional; summary of the method: as §2
Nakaseomyces glabratus [25] = assay: Antifungal activity against Candida glabrata isolate 42997 expressing Fks1p F625S mutant and wild type Fks2p by CLSI method in presence of 50% human serum; format: functional; summary of the method: as §3
Nakaseomyces glabratus [26] = assay: Antifungal activity against Candida glabrata isolate 218 expressing wild type Fks1p and Fks2p by CLSI method; format: functional; summary of the method: as §2
Nakaseomyces glabratus [27] = assay: Antifungal activity against Candida glabrata isolate 5847 expressing Fks1p S629P mutant and wild type Fks2p by CLSI method in presence of 50% human serum; format: functional; summary of the method: as §3
Nakaseomyces glabratus [28] = assay: Antifungal activity against Candida glabrata isolate 41026 expressing wild type Fks1p and Fks2p F659S mutant by CLSI method; format: functional; summary of the method: as §2
Nakaseomyces glabratus [29] = assay: Antifungal activity against Candida glabrata isolate 31498 expressing wild type Fks1p and Fks2p F659 deletion mutant by CLSI method in presence of 50% human serum; format: functional; summary of the method: as §3
Nakaseomyces glabratus [30] = assay: Ratio of IC50 for Candida glabrata wild type 1,3-beta-glucan synthase to IC50 for Candida glabrata 1,3-beta-glucan synthase mutant
Nakaseomyces glabratus [31] = assay: Antifungal activity against Candida glabrata isolate 3168 expressing wild type Fks1p and Fks2p by CLSI method in presence of 50% human serum; format: functional; summary of the method: as §3
Nakaseomyces glabratus [32] = assay: Antifungal activity against Candida glabrata isolate 218 expressing wild type Fks1p and Fks2p by CLSI method in presence of 50% human serum; format: functional; summary of the method: as §3
Nakaseomyces glabratus [33] = assay: Antifungal activity against Candida glabrata isolate 41026 expressing wild type Fks1p and Fks2p F659S mutant by CLSI method in presence of 50% human serum; format: functional; summary of the method: as §3
Nakaseomyces glabratus [34] = assay: Antifungal activity against Candida glabrata isolate 21900 expressing Fks1p D632G mutant and wild type Fks2p by CLSI method in presence of 50% human serum; format: functional; summary of the method: as §3

1,3-beta-glucan synthase (Candida glabrata, UniProt F5BCZ9, P667T), sequence (F5BCZ9 entry or part of it P667T): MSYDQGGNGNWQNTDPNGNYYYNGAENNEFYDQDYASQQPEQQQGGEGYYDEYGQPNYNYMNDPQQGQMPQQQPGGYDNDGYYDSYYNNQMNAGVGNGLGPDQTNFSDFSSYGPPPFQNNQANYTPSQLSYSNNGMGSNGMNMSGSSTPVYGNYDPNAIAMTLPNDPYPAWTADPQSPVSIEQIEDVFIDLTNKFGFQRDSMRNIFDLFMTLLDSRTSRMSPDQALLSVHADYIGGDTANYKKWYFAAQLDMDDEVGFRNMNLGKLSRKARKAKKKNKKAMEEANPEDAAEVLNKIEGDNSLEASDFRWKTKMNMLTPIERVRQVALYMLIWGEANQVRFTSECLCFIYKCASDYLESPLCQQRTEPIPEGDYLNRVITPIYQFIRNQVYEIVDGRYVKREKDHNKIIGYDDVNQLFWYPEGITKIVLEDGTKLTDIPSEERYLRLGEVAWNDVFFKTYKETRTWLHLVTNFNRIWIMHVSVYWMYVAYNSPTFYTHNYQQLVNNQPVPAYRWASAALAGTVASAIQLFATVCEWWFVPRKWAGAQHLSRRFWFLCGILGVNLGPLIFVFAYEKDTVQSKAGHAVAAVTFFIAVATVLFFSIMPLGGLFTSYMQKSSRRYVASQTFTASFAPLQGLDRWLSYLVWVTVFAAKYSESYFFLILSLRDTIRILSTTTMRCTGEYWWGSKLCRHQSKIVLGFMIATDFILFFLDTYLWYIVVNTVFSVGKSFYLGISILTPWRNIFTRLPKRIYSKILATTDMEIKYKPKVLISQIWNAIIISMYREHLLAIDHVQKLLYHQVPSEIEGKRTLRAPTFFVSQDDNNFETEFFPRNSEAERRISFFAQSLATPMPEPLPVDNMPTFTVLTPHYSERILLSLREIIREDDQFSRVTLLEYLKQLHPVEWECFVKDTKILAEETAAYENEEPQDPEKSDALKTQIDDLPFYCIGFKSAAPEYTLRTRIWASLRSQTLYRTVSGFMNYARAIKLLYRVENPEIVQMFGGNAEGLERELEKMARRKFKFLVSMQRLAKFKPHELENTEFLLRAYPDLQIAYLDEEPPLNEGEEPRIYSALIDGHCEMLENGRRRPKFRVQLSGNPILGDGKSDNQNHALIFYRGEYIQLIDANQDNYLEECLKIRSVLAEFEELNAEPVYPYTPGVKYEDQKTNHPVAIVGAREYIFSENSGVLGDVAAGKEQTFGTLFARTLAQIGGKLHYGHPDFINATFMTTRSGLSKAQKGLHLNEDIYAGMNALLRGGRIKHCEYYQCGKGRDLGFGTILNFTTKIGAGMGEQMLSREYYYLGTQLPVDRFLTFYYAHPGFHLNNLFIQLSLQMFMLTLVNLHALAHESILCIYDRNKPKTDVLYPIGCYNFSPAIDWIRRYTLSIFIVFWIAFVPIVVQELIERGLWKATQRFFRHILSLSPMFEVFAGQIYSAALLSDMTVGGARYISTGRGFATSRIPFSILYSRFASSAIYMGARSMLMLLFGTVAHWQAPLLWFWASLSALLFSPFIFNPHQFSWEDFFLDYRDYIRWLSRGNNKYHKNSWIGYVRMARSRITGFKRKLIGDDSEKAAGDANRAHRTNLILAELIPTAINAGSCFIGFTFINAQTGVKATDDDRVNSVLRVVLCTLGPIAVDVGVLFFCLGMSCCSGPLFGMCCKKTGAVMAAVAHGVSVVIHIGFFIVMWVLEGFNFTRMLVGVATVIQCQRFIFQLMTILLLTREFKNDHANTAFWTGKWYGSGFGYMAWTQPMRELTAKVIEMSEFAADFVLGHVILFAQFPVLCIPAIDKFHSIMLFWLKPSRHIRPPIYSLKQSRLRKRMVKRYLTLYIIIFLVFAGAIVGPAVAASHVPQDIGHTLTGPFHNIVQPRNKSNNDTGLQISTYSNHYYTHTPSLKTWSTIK
1,3-beta-glucan synthase (Candida glabrata, UniProt F5BCZ9, F659V), sequence (F5BCZ9 entry or part of it F659V): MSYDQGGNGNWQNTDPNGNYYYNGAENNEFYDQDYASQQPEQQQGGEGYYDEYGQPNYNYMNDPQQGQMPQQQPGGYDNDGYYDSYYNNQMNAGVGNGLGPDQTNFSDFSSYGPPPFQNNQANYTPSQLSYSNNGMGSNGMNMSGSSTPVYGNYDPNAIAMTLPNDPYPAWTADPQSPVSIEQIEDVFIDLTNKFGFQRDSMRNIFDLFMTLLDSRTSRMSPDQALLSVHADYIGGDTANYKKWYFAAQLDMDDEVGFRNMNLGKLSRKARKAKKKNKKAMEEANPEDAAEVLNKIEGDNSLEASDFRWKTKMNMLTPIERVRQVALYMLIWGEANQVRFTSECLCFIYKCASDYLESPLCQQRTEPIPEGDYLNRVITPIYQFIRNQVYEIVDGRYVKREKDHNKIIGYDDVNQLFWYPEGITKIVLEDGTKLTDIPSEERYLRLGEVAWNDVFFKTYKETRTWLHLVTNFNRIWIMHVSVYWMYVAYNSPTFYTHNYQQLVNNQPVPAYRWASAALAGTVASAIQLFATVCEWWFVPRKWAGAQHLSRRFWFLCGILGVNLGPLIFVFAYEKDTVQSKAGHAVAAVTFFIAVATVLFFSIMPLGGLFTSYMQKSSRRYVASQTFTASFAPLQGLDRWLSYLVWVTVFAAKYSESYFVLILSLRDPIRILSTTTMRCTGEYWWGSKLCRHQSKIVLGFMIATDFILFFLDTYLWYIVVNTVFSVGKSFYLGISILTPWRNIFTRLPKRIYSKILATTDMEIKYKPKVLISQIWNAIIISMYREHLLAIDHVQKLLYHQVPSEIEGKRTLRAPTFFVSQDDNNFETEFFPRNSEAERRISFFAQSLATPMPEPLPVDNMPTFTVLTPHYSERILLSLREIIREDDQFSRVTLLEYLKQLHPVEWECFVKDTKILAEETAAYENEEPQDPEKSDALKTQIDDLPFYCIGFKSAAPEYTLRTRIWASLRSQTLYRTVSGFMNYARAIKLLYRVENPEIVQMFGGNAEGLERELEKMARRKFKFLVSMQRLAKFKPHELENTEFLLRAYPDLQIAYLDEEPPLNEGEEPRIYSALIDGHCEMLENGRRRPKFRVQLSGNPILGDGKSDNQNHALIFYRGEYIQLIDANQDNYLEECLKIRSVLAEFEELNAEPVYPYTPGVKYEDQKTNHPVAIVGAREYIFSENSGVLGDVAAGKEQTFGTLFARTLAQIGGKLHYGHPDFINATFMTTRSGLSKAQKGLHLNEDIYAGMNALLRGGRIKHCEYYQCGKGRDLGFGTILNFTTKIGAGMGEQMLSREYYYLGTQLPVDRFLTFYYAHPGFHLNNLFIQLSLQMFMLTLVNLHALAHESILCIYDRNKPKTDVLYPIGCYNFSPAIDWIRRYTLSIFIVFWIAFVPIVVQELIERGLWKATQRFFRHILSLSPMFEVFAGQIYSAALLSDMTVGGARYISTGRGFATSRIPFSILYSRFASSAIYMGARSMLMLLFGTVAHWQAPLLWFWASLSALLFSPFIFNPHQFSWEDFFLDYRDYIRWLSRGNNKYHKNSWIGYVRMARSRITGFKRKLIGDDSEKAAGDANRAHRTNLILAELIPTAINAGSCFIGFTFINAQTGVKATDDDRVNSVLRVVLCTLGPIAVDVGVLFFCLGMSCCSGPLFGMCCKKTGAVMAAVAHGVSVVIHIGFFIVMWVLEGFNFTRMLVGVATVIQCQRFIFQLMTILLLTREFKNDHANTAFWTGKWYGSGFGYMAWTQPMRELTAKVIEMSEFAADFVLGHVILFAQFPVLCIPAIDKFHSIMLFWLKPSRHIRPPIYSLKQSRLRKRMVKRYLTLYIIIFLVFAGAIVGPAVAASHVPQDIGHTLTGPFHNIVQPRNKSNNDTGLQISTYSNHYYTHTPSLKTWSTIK

## CCCCCOc1ccc(-c2ccc(-c3ccc(C(=O)N[C@H]4C[C@@H](O)[C@@H](O)NC(=O)[C@@H]5[C@@H](O)[C@@H](C)CN5C(=O)[C@H]([C@@H](C)O)NC(=O)[C@H]([C@H](O)[C@@H](O)c5ccc(O)cc5)NC(=O)[C@@H]5C[C@@H](O)CN5C(=O)[C@H]([C@@H](C)O)NC4=O)cc3)cc2)cc1 [ANIDULAFUNGIN] ({pTerphenylCO(4''-OnC5H11)}-[Orn(4R-OH,5R-OH)]T[Hyp][hTyr(3S-OH,4S-OH)]T[Pro(3S-OH,4S-Me)]; lactam 1-C)
1,3-beta-glucan synthase [1]
  pIC50: 7.12
Nakaseomyces glabratus [2]
  MIC: 2 µg/mL (≈ 1.75 µM)
1,3-beta-glucan synthase [3]
  pIC50: 6.12
Nakaseomyces glabratus [4]
  MIC: 8 µg/mL
Nakaseomyces glabratus [5]
  MIC: 8 µg/mL
[6]
  pIC50: 7.05
Nakaseomyces glabratus [7]
  MIC: 2 µg/mL (≈ 1.75 µM)
Nakaseomyces glabratus [8]
  MIC: 1.59 µg/mL (≈ 1.39 µM)
[9]
  pIC50: 7.01
1,3-beta-glucan synthase [10]
  pIC50: 6.95
Nakaseomyces glabratus [11]
  MIC: 8 µg/mL
Nakaseomyces glabratus [12]
  MIC: 8 µg/mL
Nakaseomyces glabratus [13]
  MIC: 0.06 µg/mL (≈ 0.0526 µM)
1,3-beta-glucan synthase [14]
  pIC50: 7.06
Nakaseomyces glabratus [15]
  MIC: 0.5 µg/mL
[16]
  IC50: 0.16 µg/mL (≈ 0.14 µM)
[17]
  IC50: 0.00125 µg/mL (≈ 0.0011 µM)
[18]
  IC50: 0.00191 µg/mL (≈ 0.00168 µM)
Nakaseomyces glabratus [19]
  MIC: 2 µg/mL (≈ 1.75 µM)
Nakaseomyces glabratus [20]
  MIC: 0.25 µg/mL (≈ 0.219 µM)
[21]
  IC50: 2.5435 µg/mL (≈ 2.23 µM)
[22]
  pIC50: 6.88
Nakaseomyces glabratus [23]
  MIC: 1 µg/mL (≈ 0.877 µM)
Nakaseomyces glabratus [24]
  MIC: 1 µg/mL (≈ 0.877 µM)
Nakaseomyces glabratus [25]
  MIC: 8 µg/mL
Nakaseomyces glabratus [26]
  MIC: 0.06 µg/mL (≈ 0.0526 µM)
Nakaseomyces glabratus [27]
  MIC: 8 µg/mL
Nakaseomyces glabratus [28]
  MIC: 4 µg/mL (≈ 3.51 µM)
Nakaseomyces glabratus [29]
  MIC: 8 µg/mL
Nakaseomyces glabratus [30]
  Ratio IC50: 54
Nakaseomyces glabratus [31]
  MIC: 0.5 µg/mL
Nakaseomyces glabratus [32]
  MIC: 0.5 µg/mL
Nakaseomyces glabratus [33]
  MIC: 16 µg/mL
Nakaseomyces glabratus [34]
  MIC: 8 µg/mL
